The nature of assay [1]: Antagonist activity at GST-tagged human recombinant FXRalphaLBD expressed in Escherichia coli BL21 cells assessed as inhibition of CDCA-induced SRC-1 co-activator association at 40 uM by HTRF assay. The assay is classed as functional. The gist of the method: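 HTRF coactivator recruitment: 10 nM GST-human FXRαLBD (residues 238–473, E. coli BL21(DE3)), 0.83 nM anti-GST-Eu cryptate, 100 nM biotin-SRC1 peptide, 41.75 nM SA/XL665. Buffer was 50 mM Hepes pH 7.0, 125 mM KF, 0.125% CHAPS, 0.05% dry milk. Compound alone or with CDCA, 30 min at room temperature. Signal was 1000×(668/620 nm). Primary screen at 40 μM; IC50 as mean ± SE, three experiments.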
A general note: TR-FRET usually uses a lanthanide donor and a delayed reading to cut background.

The subject of assay [2] is Mus musculus. Kind of assay: Reduction of total serum cholesterol level in cholesterol-fed C57BL/6 mouse at 50 to 100 mg/kg, po after 10 days. Format: functional. Also on record: scale not given: the % may be the effect or the level left. To be noted: dose mg/kg 50-100. The gist of the method:
(§1)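 Male C57BL/6 mice, 8–12 weeks old, were randomized into five groups of nine. Control mice had ground chow; the other groups had chow with 2% cholesterol. Compound (50 or 100 mg/kg) or reference (100 mg/kg) was suspended in 0.5% CMC-Na and given by oral gavage; control and vehicle mice got 0.5% CMC-Na. Serum and hepatic triglyceride and total cholesterol were measured.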

In assay [3] the target is T1, Oxysterols receptor LXR-alpha (Homo sapiens) (UniProt Q13133).
T1 sequence (whole entry): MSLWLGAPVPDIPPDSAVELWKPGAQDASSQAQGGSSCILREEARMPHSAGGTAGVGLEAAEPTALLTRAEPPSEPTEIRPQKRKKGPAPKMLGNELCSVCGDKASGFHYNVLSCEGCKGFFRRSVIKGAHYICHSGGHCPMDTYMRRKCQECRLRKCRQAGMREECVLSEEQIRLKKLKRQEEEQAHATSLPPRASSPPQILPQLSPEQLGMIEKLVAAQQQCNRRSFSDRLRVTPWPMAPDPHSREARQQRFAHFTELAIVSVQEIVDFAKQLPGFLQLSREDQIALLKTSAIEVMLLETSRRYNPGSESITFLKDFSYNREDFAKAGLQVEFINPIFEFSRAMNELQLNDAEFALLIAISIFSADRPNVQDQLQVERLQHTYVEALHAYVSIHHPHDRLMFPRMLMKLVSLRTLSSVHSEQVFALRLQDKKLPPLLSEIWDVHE
Description: Agonist activity at recombinant LXRalphaLBD expressed in HEK293T cells co-expressing GAL4 DBD at 20 uM by transactivation assay. To be noted: HEK-293T. Format: functional, cell-based. Summed up: (§2)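 One-hybrid assay in HEK293T cells cotransfected with a Gal4 DBD–NR-LBD fusion (RXRα, LXRα, GR, PR, PPARδ or PPARγ) plus UAS-TK-Luc reporter. Compound was 20 μM, given alone or with agonist: 9cRA 0.1 μM (RXRα), TO901317 0.5 μM (LXRα), dexamethasone 50 nM (GR), progesterone 100 nM (PR), GW1516 10 μM (PPARδ), rosiglitazone 10 μM (PPARγ). Luciferase read-out; three independent experiments.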

A short description of assay [4]: Binding affinity to FXRalphaLBD assessed as fluorescence quenching after 1 hr. Summed up:
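Untagged FXRαLBD (His-tag removed with thrombin; Ni-NTA and ion exchange purified), 1 μM, was incubated with varied compound concentrations for 1 h at 4 °C. Tryptophan fluorescence was read at 25 °C: excitation 280 nm, emission 300–400 nm, 5 nm slits. KD was fitted from quenching.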

The species entered for another assay is Homo sapiens. Description: Ratio of Z-guggulsterone IC50 to compound IC50 for GST-tagged human recombinant FXRalphaLBD.
The subject of assay [5] is HEK-293T. Description: Agonist activity at FXRalpha/RXRalpha expressed in HEK293T cells co-expressing GAL4 DBD after 18 hrs by luciferase based transactivation assay. Format: functional, cell-based. The settings on record: Homo sapiens. The gist of the method: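 FXR transactivation in HEK293T cells transiently transfected with pcDNA3.1-FXRα, pcDNA3.1-RXRα, pGL3-FXRE-Luc and pRL-SV40 Renilla vector. Medium was replaced 6 h after transfection with medium holding compound at varied concentrations, with or without 20 μM CDCA, for 18 h. Read-out was dual-luciferase. Three independent experiments.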

The test system of assay [6] is HEK-293T. Description: Antagonist activity at FXRalphaLBD expressed in HEK293T cells co-expressing GAL4 DBD assessed as inhibition of CDCA-induced transactivation at 60 uM after 18 hrs by luciferase reporter gene assay. Format: functional, cell-based. To be noted: Homo sapiens. The gist of the method:
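Mammalian one-hybrid assay in HEK293T cells cotransfected with pCMX-Gal4DBD-FXRαLBD, UAS-TK-Luc reporter and pRL-SV40 Renilla vector. Cells were exposed to vehicle or compound for 18 h, with or without 20 μM CDCA. Read-out was dual-luciferase. Three independent experiments.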
(Reporter assays use an easily measured gene product as a stand-in for the process of interest.)

In assay [7] the target is T2, Bile acid receptor (Homo sapiens) (UniProt Q96RI1).
T2 sequence (whole entry): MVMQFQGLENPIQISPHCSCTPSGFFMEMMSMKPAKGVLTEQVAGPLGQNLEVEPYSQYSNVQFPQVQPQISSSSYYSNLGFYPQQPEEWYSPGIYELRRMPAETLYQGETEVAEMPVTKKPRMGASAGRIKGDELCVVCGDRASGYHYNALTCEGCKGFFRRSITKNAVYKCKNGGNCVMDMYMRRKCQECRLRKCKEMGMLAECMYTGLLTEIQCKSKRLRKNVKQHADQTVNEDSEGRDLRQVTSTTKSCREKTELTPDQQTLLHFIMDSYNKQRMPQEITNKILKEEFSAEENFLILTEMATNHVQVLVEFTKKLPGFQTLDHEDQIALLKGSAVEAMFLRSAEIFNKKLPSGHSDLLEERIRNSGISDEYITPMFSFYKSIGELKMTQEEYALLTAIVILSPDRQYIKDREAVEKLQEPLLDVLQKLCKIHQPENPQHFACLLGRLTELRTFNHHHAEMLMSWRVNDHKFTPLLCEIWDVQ
Kind of assay: Antagonist activity at human FXR in human HepG2 cells assessed as reduction in triglyceride level after 24 hrs. Format: functional, cell-based. The gist of the method: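 HepG2 cells were serum-starved overnight in FBS-free DMEM, then given DMSO or compound for 24 h in serum-free DMEM. Cells were lysed in RIPA buffer, sonicated on ice and centrifuged at 12000 rpm, 4 °C. Triglyceride and total cholesterol in the cleared lysate were measured by kits, with total protein by BCA. At least three experiments.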

Assay [8] addresses T1, Oxysterols receptor LXR-alpha (Homo sapiens). Description: Antagonist activity at recombinant LXRalpha LBD expressed in HEK293T cells co-expressing GAL4 DBD assessed as inhibition of TO901317-induced transactivation at 20 uM by luciferase reporter gene assay. Format: functional, cell-based. To be noted: HEK-293T. The gist of the method:
as §2

The target in assay [9] is T2, Bile acid receptor (Homo sapiens). Description: Antagonist activity at human FXR in human HepG2 cells assessed as inhibition of CDCA induced SREBP1c gene expression at 5 to 40 uM after 24 hrs by RT-PCR analysis. The assay is classed as functional, cell-based. Summed up: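 HepG2 cells in 6-well plates were treated with varied concentrations of compound, with or without 100 μM CDCA, for 24 h. Total RNA was taken with TRIzol and cDNA made by reverse transcription. Cyp7A1, SHP, BSEP and SREBP1c mRNA were measured by quantitative RT-PCR and normalized to β-actin. Three independent experiments.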

Assay [10] relates to Mus musculus. Kind of assay: Reduction of serum triglyceride level in cholesterol-fed C57BL/6 mouse at 50 mg/kg, po after 10 days. The assay is classed as functional. Also on record: scale not given: the % may be the effect or the level left. Summed up: as §1

As a reminder, the inhibition is the relative decrease from the control value, in per cent. By Kd is commonly meant the equilibrium constant for the complex coming apart.

Active and inactive are the calls of the source. No cut-off for these calls is given here.

As to `COc1cc(/C=C2\C(=O)N(c3cccc([N+](=O)[O-])c3)N=C2c2ccccc2)ccc1O`, the inhibition at 40 µM in assay [1] was determined as 70.4%. Also, the Activity in the assay with Mus musculus [2] is 17.2%; in [4], “Dose-dependent effect”; with Mus musculus [10], 48.4%. Besides, the outcome (in assay [3]; with HEK-293T [5]) was inactive. In addition, in assay [4], the dissociation constant (Kd) came to 23.1 µM. Further, the Ratio IC50 in the assay listed under Homo sapiens stood at 10. Besides, the inhibition result (in the assay with HEK-293T [6]; in [9]) was “Active” in each case. Further, in [7], the inhibition entry is “Dose-dependent effect”. Further, the inhibition entry in [8] was “inactive”.

For the origin of these results see ChEMBL document CHEMBL2169822, “Discovery and optimization of 1,3,4-trisubstituted-pyrazolone derivatives as novel, potent, and nonsteroidal farnesoid X receptor (FXR) selective antagonists” (J Med Chem, 2012).
